ChEMBL document CHEMBL1121891, “Structure--activity relationship in cinnamamides. 3. Synthesis and anticonvulsant activity evaluation of some derivatives of (E)- and (Z)-m-(trifluoromethyl)cinnamamide” (J Med Chem, 1981)
The source made the active and inactive calls. The calls are words filed in the database; no cut-off is given here.

Legend:
Mus musculus [1] = assay: Compound was evaluated for loss of righting reflex after peroral administration; assay type: functional
In short: (§1)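 Irwin observational test in fasted male albino mice given oral suspensions in 0.5% methocel by gavage. Doses were 25, 50, 100, 200, 400 and 800 mg/kg, with signs checked up to 6 h. The value is the dose giving 50% of maximal effect, interpolated graphically from the log dose/peak effect curve.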

Mus musculus [2] = assay: Compound was evaluated for positional passivity after peroral administration; assay type: functional; in short: as §1
Mus musculus [3] = assay: Compound was evaluated for anticonvulsant activity in mouse after peroral administration.; assay type: functional; conditions: po
In short: (§2)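 Male albino mice (Icem-CET, SPF Caw), 17–22 g, fasted 9 h; compounds suspended in 0.5% methocel and given by gavage at 0.2 mL/10 g. Antagonism of pentylenetetrazole seizures was scored in groups of 20 per dose, at four or five doses per compound. ED50 was derived by probit analysis with p = 0.05 fiducial limits. Inactives were tested at a single screening dose.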

Mus musculus [4] = assay: Locomotor activity reduction after peroral administration; assay type: functional; in short: as §1
[5] = Lethal dose after peroral administration; assay type: toxicity, organism-based; conditions: mouse, in vivo, po
Mus musculus [6] = assay: Compound was evaluated for minimum effective dose of clonic-type convulsions after peroral administration; E denotes absent from 25-800 mg/Kg; assay type: functional, organism-based
In short: (§3)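 Fasted male albino mice received oral suspensions in 0.5% methocel by gavage at 25–800 mg/kg during Irwin-type behavioral observation, followed up to 6 h. The value is the minimum effective dose producing clonic-type convulsions.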

Mus musculus [7] = assay: Compound was evaluated for tremors after peroral administration; E denotes absent from 25-800 mg/Kg; assay type: functional, organism-based; in short: as §1
Mus musculus [8] = assay: Compound was evaluated for positional passivity after peroral administration; E denotes absent from 25-800 mg/Kg; assay type: functional, organism-based; in short: as §1
Mus musculus [9] = assay: Compound was evaluated for tremors after peroral administration; assay type: functional; in short: as §1
Mus musculus [10] = assay: Compound was evaluated for anticonvulsant activity in mouse after peroral administration; IA is inactive at screening dose; assay type: functional, organism-based; in short: as §2
Mus musculus [11] = assay: Compound was evaluated for positional passivity after peroral administration; H denotes absent from 25-800 mg/Kg; assay type: functional, organism-based; in short: as §1
Mus musculus [12] = assay: Compound was evaluated for anticonvulsant activity in mouse after peroral administration; IA is Inactive at the screening dose; assay type: functional, organism-based; in short: as §2
Mus musculus [13] = assay: Compound was evaluated for anticonvulsant activity in mouse after peroral administration; Not checked; assay type: functional, organism-based
Mus musculus [14] = assay: Compound was evaluated for minimum effective dose of clonic-type convulsions after peroral administration; assay type: functional; conditions: po, read-out: MED; in short: as §3
Mus musculus [15] = assay: Compound was evaluated for anticonvulsant activity in mouse after peroral administration; inactive at screening dose 100 mg/kg; assay type: functional, organism-based; set-up: dose 100 mg/kg; in short: as §2

Row | Compound | Reflex (Mus musculus [1]) | Passivity (Mus musculus [2]) | ED50 (Mus musculus [3]) | Locomotor activity (Mus musculus [4]) | LD50 [5] | other results
1 | C#CCNC(=O)/C(C)=C(\C)c1ccc(Cl)cc1 | 200 mg/kg | 400 mg/kg | 10.6 mg/kg | 60 mg/kg |  | 
2 | C/C(C(=O)NC1CC1)=C(/C)c1ccc(Cl)cc1 | 150 mg/kg | >800 mg/kg | 11.4 mg/kg | 350 mg/kg | 300 mg/kg | 
3 | C=CCNC(=O)/C(C)=C(\C)c1ccc(Cl)cc1 | 70 mg/kg | 90 mg/kg | 18.6 mg/kg | 70 mg/kg | 300 mg/kg | 
4 | C/C(C(=O)NC1CC1)=C(\C)c1ccc(Br)cc1 |  | 450 mg/kg | 52.4 mg/kg | 300 mg/kg | 600 mg/kg | MED (Mus musculus [6]): Absent; Tremors (Mus musculus [7]): Absent
5 | C=CCNC(=O)/C(C)=C(\C)c1ccccc1 | 250 mg/kg | 300 mg/kg | 67 mg/kg | 130 mg/kg |  | 
6 | C/C(C(=O)NC1CC1)=C(\C)c1ccc(Cl)cc1 |  |  | 36.3 mg/kg | 170 mg/kg |  | MED (Mus musculus [6]): Absent; Passivity (Mus musculus [8]): Absent; Reflex (Mus musculus [9]): 600 mg/kg
7 | C/C(C(N)=O)=C(\C)c1ccccc1 |  | 800 mg/kg |  | 400 mg/kg | > 800 mg/kg | ED50 (Mus musculus [10]): inactive; MED (Mus musculus [6]): Absent; Tremors (Mus musculus [7]): Absent
8 | C/C(C(=O)NC1CC1)=C(/C)c1ccccc1 | 150 mg/kg | 250 mg/kg | 55.9 mg/kg | 100 mg/kg | 500 mg/kg | 
9 | C=CCNC(=O)/C(C)=C/c1ccccc1 | 150 mg/kg | 280 mg/kg | 53.8 mg/kg | 200 mg/kg | 600 mg/kg | 
10 | C/C(C(=O)NC1CC1)=C(/C)c1cccc(C(F)(F)F)c1 | 100 mg/kg | 180 mg/kg | 17.4 mg/kg | 80 mg/kg | 140 mg/kg | 
11 | NC(=O)/C=C/c1cccc(C(F)(F)F)c1 | 70 mg/kg | 200 mg/kg | 23.2 mg/kg | 70 mg/kg | 600 mg/kg | 
12 | O=C(/C=C/c1cccc(C(F)(F)F)c1)NC1CC1 | 100 mg/kg | 400 mg/kg | 9.6 mg/kg | 100 mg/kg | 700 mg/kg | 
13 | C#CCNC(=O)/C(C)=C(\C)c1cccc(C(F)(F)F)c1 | 110 mg/kg | 180 mg/kg | 25.1 mg/kg | 80 mg/kg | 170 mg/kg | 
14 | C/C(=C\c1cccc(C(F)(F)F)c1)C(=O)NC1CC1 | 150 mg/kg | 400 mg/kg | 24.1 mg/kg | 120 mg/kg | 700 mg/kg | 
15 | C/C(C(=O)NC1CC1)=C(\C)c1cccc(C(F)(F)F)c1 |  |  | 65.5 mg/kg | 800 mg/kg | > 800 mg/kg | MED (Mus musculus [6]): Absent; Passivity (Mus musculus [8]): Absent; Tremors (Mus musculus [7]): Absent
16 | C=CCNC(=O)/C=C/c1ccccc1 | 150 mg/kg | 280 mg/kg | 52.4 mg/kg | 150 mg/kg | 300 mg/kg | 
17 | O=C1NC(=O)C(c2ccccc2)(c2ccccc2)N1 [PHENYTOIN] | 250 mg/kg |  | 9.11 mg/kg | 150 mg/kg |  | Passivity (Mus musculus [11]): inactive
18 | C/C(C(N)=O)=C(\C)c1cccc(C(F)(F)F)c1 |  | 250 mg/kg | 32.2 mg/kg | 180 mg/kg | 600 mg/kg | MED (Mus musculus [6]): Absent; Tremors (Mus musculus [7]): Absent
19 | C/C(C(N)=O)=C(/C)c1cccc(C(F)(F)F)c1 | 25 mg/kg | 85 mg/kg |  | 100 mg/kg | 200 mg/kg | ED50 (Mus musculus [12]): inactive
20 | C/C(C(N)=O)=C(/C)c1ccc(Cl)cc1 | 150 mg/kg | 300 mg/kg | 20.9 mg/kg | 200 mg/kg | 550 mg/kg | 
21 | C/C(=C\c1cccc(C(F)(F)F)c1)C(N)=O | 150 mg/kg | 250 mg/kg | 22.4 mg/kg | 50 mg/kg | 800 mg/kg | 
22 | CCC1(c2ccccc2)C(=O)N=C([O-])NC1=O.[Na+] (stereo unspecified) [PHENOBARBITAL SODIUM] | 110 mg/kg | 180 mg/kg | 6.1 mg/kg | 180 mg/kg |  | 
23 | C=CCNC(=O)/C(C)=C(\C)c1cccc(C(F)(F)F)c1 | 140 mg/kg | 350 mg/kg |  | 150 mg/kg | 400 mg/kg | ED50 (Mus musculus [13]): Not checked
24 | C/C(C(=O)NC1CC1)=C(\C)c1ccccc1 |  |  |  | 400 mg/kg | 600 mg/kg | minimal effective dose (Mus musculus [14]): 400 mg/kg; Passivity (Mus musculus [8]): Absent; Reflex (Mus musculus [9]): 300 mg/kg; ED50 (Mus musculus [15]): inactive
25 | C=CCNC(=O)/C=C(\C)c1ccccc1 | 150 mg/kg | 250 mg/kg | 65.8 mg/kg | 150 mg/kg | 450 mg/kg | 
